The values below come from ChEMBL document CHEMBL4266015, “Scaffold Ranking and Positional Scanning Identify Novel Neurite Outgrowth Promoters with Nanomolar Potency” (2018).

Common to all, as to format: functional, Hippocampal neurone
Assay [1] can be described thus: Induction of neurite outgrowth in rat hippocampal neurons assessed as neurite total length at 500 ng/ml after 48 hrs relative to control. In short, it runs like this: (§1)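 E18 rat hippocampal neurons were plated on PDL at 1800 cells/well in NbActive4, adhered 2 h, then treated with compound prediluted in medium at 4× final for 48 h. Cells were fixed, stained for βIII-tubulin, imaged and auto-traced. Mean neurite total length is a percentage of DMSO vehicle wells on the same plate. ML-7 was the positive control and plates with Z-factor >0.5 were accepted.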

The nature of assay [2]: Induction of neurite outgrowth in rat hippocampal neurons assessed as neurite total length at 250 ng/ml after 48 hrs relative to control. Summed up:
as §1

A short description of assay [3]: Induction of neurite outgrowth in rat hippocampal neurons assessed as neurite total length at 125 ng/ml after 48 hrs relative to control. Summed up: as §1
Assay [4] is described as follows: Induction of neurite outgrowth in rat hippocampal neurons assessed as neurite total length at 62.5 ng/ml after 48 hrs relative to control. In short, it runs like this: as §1
Assay [5] can be described thus: Induction of neurite outgrowth in rat hippocampal neurons assessed as neurite total length at 31.25 ng/ml after 48 hrs relative to control. In short, it runs like this:
as §1

Assay [6] in a line: Induction of neurite outgrowth in rat hippocampal neurons assessed as neurite total length at 15.625 ng/ml after 48 hrs relative to control. In short, it runs like this:
as §1

Assay [7] in a line: Induction of neurite outgrowth in rat hippocampal neurons assessed as neurite total length after 48 hrs. Summed up:
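Dissociated E18 rat hippocampal neurons were seeded on PDL-coated plates at 1800 cells/well in NbActive4 and allowed to adhere 2 h. Compounds were prediluted in medium at 4× final and added, then cells were grown 48 h (2 DIV). Wells were fixed, immunostained for βIII-tubulin and imaged by automated tracing. ED200% and ED300% values were linearly interpolated from dose-response curves of mean neurite total length.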

For `CCC(C)C1=N[C@@H](CCCCN2C[C@@H](c3ccccc3)N(CC3CCC(C)CC3)C2=S)CN1` (stereo partly drawn), the Activity is on record as 279.8% in assay [1]; 255.9% in assay [2]; 301.9% in assay [3]; 296.7% in assay [4]; 256.2% in assay [5]; 190% in assay [6]. Also, the ED200 in assay [7] is 5 nM. Besides, the ED300 in assay [7] is on record as 54 nM.
For `CC1CCC(CN2C(=S)N(CCCC[C@H]3CNC(C4CCCC4)=N3)C[C@H]2C)CC1` (stereo partly drawn), the Activity in assay [1] was found to be 322.3%; in assay [2], 257.3%; in assay [3], 230.7%; in assay [4], 168.1%; in assay [5], 128.3%; in assay [6] it was 94.61%. Also, the ED200 in assay [7] is reported as 130 nM. For the same molecule, the ED300 in assay [7] is reported as 282 nM.
For `CC(C)C[C@@H]1CN(CCCC[C@H]2CNC(CCCc3ccccc3)=N2)C(=S)N1CC1CCC(C)CC1` (stereo partly drawn), the Activity in assay [1] is reported as 224.4%; in assay [2], 240%; in assay [3], 256.9%; in assay [4] it was 246.7%; in assay [5] it was 197%; in assay [6], 144.9%. Besides, the ED200 in assay [7] was 25 nM. Further, the ED300 in assay [7] was found to be 461 nM.
Consider `CC(C)C[C@@H]1CN(CCCC[C@H]2CNC(C3CCCC3)=N2)C(=S)N1CC1CCC(C)CC1` (stereo partly drawn), for which the Activity in assay [1] is on record as 263%; in assay [2], 238.5%; in assay [3], 311.6%; in assay [4], 253.6%; in assay [5], 255.4%; in assay [6], 169.9%. In addition, in assay [7], the ED200 is 4 nM. Also, the ED300 in assay [7] came to 25 nM.
For the molecule `CC1CCC(CN2C(=S)N(CCCC[C@H]3CNC(C4CCCC4)=N3)C[C@H]2c2ccccc2)CC1` (stereo partly drawn), the Activity is listed as 229.6% in assay [1]; 270.8% in assay [2]; 286.2% in assay [3]; 305.6% in assay [4]; 271.9% in assay [5]; 251% in assay [6]. In addition, in assay [7], the ED200 was 2 nM. The ED300 in assay [7] is greater than 520 nM.
Consider `S=C1N(CCCC[C@H]2CNC(C3CCCC3)=N2)C[C@@H](c2ccccc2)N1CCC1CCCCC1`, for which the Activity is 185.9% in assay [1]; 232.4% in assay [2]; 261.9% in assay [3]; 260.5% in assay [4]; 251.5% in assay [5]; 182.3% in assay [6]. In addition, the ED200 in assay [7] worked out at 7 nM. Further, the ED300 in assay [7] worked out at 91 nM.
